{"source": "paper PMC3798158", "about": "(Journal of medicinal chemistry, 2013)", "key": {"GAPDH": {"molecular_target": "GAPDH (Oryctolagus cuniculus, UniProt P46406)", "sequence (P46406 whole entry)": "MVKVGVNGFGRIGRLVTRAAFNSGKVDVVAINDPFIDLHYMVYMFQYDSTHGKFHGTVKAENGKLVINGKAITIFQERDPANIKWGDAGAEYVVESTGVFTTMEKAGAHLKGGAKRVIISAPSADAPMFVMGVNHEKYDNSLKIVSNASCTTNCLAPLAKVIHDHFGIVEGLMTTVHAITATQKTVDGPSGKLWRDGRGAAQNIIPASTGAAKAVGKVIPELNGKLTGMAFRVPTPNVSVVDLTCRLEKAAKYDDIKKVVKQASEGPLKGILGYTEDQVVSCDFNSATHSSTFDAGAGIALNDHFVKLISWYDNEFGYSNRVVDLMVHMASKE", "test": "High resolution LC-MS of structural modifications of GAPDH tryptic peptides", "design": "species or system rabbit", "details": "for Products, GAPDH tryptic peptide I143–K159 (Cys 149, Cys 153) / Products, GAPDH tryptic peptide V232–R245 (Cys 244): LC-MS after trypsin digest, 10 eq. where printed; for Product at Cys 281 of GAPDH (peptide G269–K306): mass spectrometric data extraction from reaction mixture", "outline": "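Rabbit muscle GAPDH was incubated with test compound (10 equiv), then trypsin-digested at 20:1 (w/w, monomer:trypsin), 37 °C, 12−16 h, in 50 mM Tris-HCl, and quenched by freezing at −20 °C. Positive-ion Orbitrap, resolution 60000; Cys-peptide modifications were assigned by m/z.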"}, "[1]": {"details": "cited from earlier work; for t1/2 of HNO release: neutral conditions"}, "AhpC C165S": {"molecular_target": "AhpC C165S (Salmonella typhimurium, UniProt P0A251, C166S)", "details": "LC-MS after Asp-N digest, 10 eq. where printed"}, "rabbit muscle GAPDH [2]": {"molecular_target": "T1, rabbit muscle GAPDH (Oryctolagus cuniculus, UniProt P46406)", "T1 sequence (P46406 whole entry)": "as above", "test": "Reversibility of GAPDH inhibition by DTT", "type": "biochemical", "details": "for GAPDH enzyme activity after treatment / GAPDH enzyme activity restored after DTT incubation: 1 μM compound, 60 min; for GAPDH enzyme activity restored after DTT incubation: then DTT"}, "[3]": {"test": "Stopped-flow UV-vis kinetic decomposition", "type": "physicochemical", "details": "compared with AS"}, "rabbit muscle GAPDH [4]": {"molecular_target": "T1, rabbit muscle GAPDH", "test": "In vitro inhibition of GAPDH", "type": "biochemical", "details": "for GAPDH inhibition (in words): incubation of GAPDH"}, "myofilament": {"tested_on": "myofilament", "details": "sensitizing myofilament responsiveness to calcium; cited from earlier work"}, "STAT3": {"tested_on": "STAT3", "details": "similar to AS; cited from earlier work"}}, "note": "Entries after “also recorded” stand apart in the source; their conditions may differ. Structures can show the parent of a compound that is named as a salt. Where two headings read alike, the source gives them in different places.", "data": [{"molecule": "Sodium trioxidinitrate [AS]", "values": [{"measurement": "Products, GAPDH tryptic peptide I143–K159 (Cys 149, Cys 153)", "setting": "GAPDH", "result": "Internal disulfide; RSSR"}, {"measurement": "Products, GAPDH tryptic peptide V232–R245 (Cys 244)", "setting": "GAPDH; listed as 14N AS", "result": "Sulfinamide; also recorded: Sulfinic acid"}, {"measurement": "Product at Cys 281 of GAPDH (peptide G269–K306)", "setting": "GAPDH", "result": "sulfinamide"}, {"measurement": "rate constant of decomposition to HNO and nitrite", "setting": "[1]; pH 7, 37 °C", "result": 0.005, "unit": "s⁻¹"}, {"measurement": "Products, C165S AhpC Asp-N peptide D41–G51 (Cys 46)", "setting": "AhpC C165S; listed as 14N AS", "result": "Sulfinamide; also recorded: Sulfinic acid"}, {"measurement": "GAPDH enzyme activity after treatment", "setting": "rabbit muscle GAPDH [2]", "result": "23 % of control"}, {"measurement": "GAPDH enzyme activity restored after DTT incubation", "setting": "rabbit muscle GAPDH [2]", "result": "51 % of control"}]}, {"molecule": "O=NC1(OC(=O)C(F)(F)F)CCCCC1", "note": "[compound 3, 1-Nitrosocyclohexyl trifluoroacetate]", "values": [{"measurement": "HNO release rate relative to AS", "setting": "[3]", "result": "over 1000 times faster"}, {"measurement": "Products, GAPDH tryptic peptide I143–K159 (Cys 149, Cys 153)", "setting": "GAPDH", "result": "Internal disulfide; RSSR"}, {"measurement": "Products, GAPDH tryptic peptide V232–R245 (Cys 244)", "setting": "GAPDH", "result": "Sulfinamide,; also recorded: Sulfinic acid"}]}, {"molecule": "N[C@@H](CCC(=O)N[C@@H](CSN=O)C(=O)NCC(=O)O)C(=O)O", "note": "[GSNO, S-nitrosoglutathione]", "values": [{"measurement": "GAPDH inhibition (in words)", "setting": "rabbit muscle GAPDH [4]", "result": "inhibition of enzyme activity"}, {"measurement": "Products, GAPDH tryptic peptide V232–R245 (Cys 244)", "setting": "GAPDH", "result": "Nitrosylated product"}, {"measurement": "Products, C165S AhpC Asp-N peptide D41–G51 (Cys 46)", "setting": "AhpC C165S", "result": "Nitrosylated Product"}, {"measurement": "DTT reversibility of GAPDH inhibition (in words)", "setting": "rabbit muscle GAPDH [2]", "result": "completely DTT reversible"}]}, {"molecule": "CC(=O)OC1(N=O)CCCCC1", "note": "[compound 1, 1-Nitrosocyclohexyl acetate]", "values": [{"measurement": "Products, GAPDH tryptic peptide I143–K159 (Cys 149, Cys 153)", "setting": "GAPDH", "result": "Internal disulfide; RSSR"}, {"measurement": "Products, GAPDH tryptic peptide V232–R245 (Cys 244)", "setting": "GAPDH", "result": "Sulfinic acid"}, {"measurement": "Product at Cys 281 of GAPDH (peptide G269–K306)", "setting": "GAPDH", "result": "sulfinic acid"}, {"measurement": "t1/2 of HNO release", "setting": "[1]", "result": 13.3, "unit": "h"}, {"measurement": "Products, C165S AhpC Asp-N peptide D41–G51 (Cys 46)", "setting": "AhpC C165S", "result": "Sulfinic acid"}, {"measurement": "GAPDH enzyme activity after treatment", "setting": "rabbit muscle GAPDH [2]", "result": "5 % of control"}, {"measurement": "GAPDH enzyme activity restored after DTT incubation", "setting": "rabbit muscle GAPDH [2]", "result": "12 % of control"}, {"measurement": "effect on myocardial contractility", "setting": "myofilament", "result": "enhances myocardial contractility more potently than AS"}]}, {"molecule": "Diethylammonium-1- (N,N-diethylamino) diazen-1-ium- 1,2-diolate [DEANO]", "values": [{"measurement": "GAPDH inhibition (in words)", "setting": "rabbit muscle GAPDH [4]", "result": "inhibition of enzyme activity"}, {"measurement": "Products, GAPDH tryptic peptide V232–R245 (Cys 244)", "setting": "GAPDH", "result": "Nitrosylated product"}]}, {"molecule": "O=S(=O)(NO)c1ccccc1Br", "note": "[o-Bromo-Piloty’s Acid]", "values": [{"measurement": "Products, GAPDH tryptic peptide I143–K159 (Cys 149, Cys 153)", "setting": "GAPDH", "result": "Internal disulfide; RSSR"}, {"measurement": "Products, GAPDH tryptic peptide V232–R245 (Cys 244)", "setting": "GAPDH", "result": "Sulfinamide; also recorded: Sulfinic acid"}, {"measurement": "Products, C165S AhpC Asp-N peptide D41–G51 (Cys 46)", "setting": "AhpC C165S", "result": "Sulfinamide; also recorded: Sulfinic acid"}]}, {"molecule": "CC(C)(C)C(=O)OC1(N=O)CCCCC1", "note": "[compound 2, 1-nitrosocyclohexyl pivalate]", "values": [{"measurement": "Products, GAPDH tryptic peptide I143–K159 (Cys 149, Cys 153)", "setting": "GAPDH", "result": "Internal disulfide; RSSR"}, {"measurement": "Products, GAPDH tryptic peptide V232–R245 (Cys 244)", "setting": "GAPDH", "result": "Sulfinic acid"}, {"measurement": "t1/2 of HNO release", "setting": "[1]", "result": 37.8, "unit": "h"}, {"measurement": "Products, C165S AhpC Asp-N peptide D41–G51 (Cys 46)", "setting": "AhpC C165S", "result": "Sulfinic acid"}, {"measurement": "effect on STAT3 activation", "setting": "STAT3", "result": "blocks STAT3 activation"}, {"measurement": "effect on myocardial contractility", "setting": "myofilament", "result": "no effect"}]}, {"molecule": "O=Nc1ccccc1", "note": "[Nitrosobenzene, nitrosobenzene]", "values": [{"measurement": "IC50", "setting": "rabbit muscle GAPDH [4]", "result": 230, "unit": "nM"}, {"measurement": "Products, GAPDH tryptic peptide V232–R245 (Cys 244)", "setting": "GAPDH", "result": "Sulfinic acid"}, {"measurement": "Products, C165S AhpC Asp-N peptide D41–G51 (Cys 46)", "setting": "AhpC C165S", "result": "Sulfinic acid"}]}]}
